Drawing on ChEMBL document CHEMBL1131410, “Synthesis and biological evaluation of 4-chloro-3, 5-dinitrobenzotrifluoride analogues as antileishmanial agents” (J Med Chem, 1998), this text covers logP, IC50 and Suppression for 19 compounds.

The nature of data set [1]: Partition coefficient (logP). The following applies: octanol/water. In kind it is physicochemical.
For data set [2], the system named is Leishmania donovani. As to the kind of experiment: In vitro inhibition of Leishmania donovani parasite. The class given is functional, organism-based. In a few lines:
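L. donovani MHOM/SD/62/1S-CL2D axenic amastigote-like forms, seeded at 10^6 cells/mL in amastigote medium with or without drug (DMSO at most 1.25% v/v). Incubated 72 h at 37 °C, humid 5% CO2. A tetrazolium-type Cell Titer reagent was then added for a further 8–12 h and absorbance read at 490 nm. IC50 fitted by a four-parameter log dose-response equation.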

Data set [3] relates to Cricetinae gen. sp. The experiment in a line: Percent suppression of parasitaemia was measured in vivo against Visceral Leishmania donovani in hamsters at 13 mg/kg of dosage level. The class given is functional, Cricetulus griseus. In a few lines: (§1)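 Hamsters, six per group, infected intracardially with 1.0×10^7 L. donovani Khartoum amastigotes from donor hamster spleens. Dosed intramuscularly for 4 consecutive days starting day 3 post-infection and screened blind. On day 7 the animals were sacrificed and total parasite number per liver was counted. Result expressed as % suppression of parasitemia.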

Data set [4] has as its system Cricetinae gen. sp. As to the kind of experiment: Percent suppression of parasitaemia was measured in vivo against Visceral Leishmania donovani in hamsters at 208 mg/kg of dosage level. In kind it is functional, Cricetulus griseus. In a few lines:
as §1

The subject of data set [5] is Cricetinae gen. sp. The experiment in a line: Percent suppression of parasitaemia was measured in vivo against Visceral Leishmania donovani in hamsters at 52 mg/kg of dosage level. The class given is functional, Cricetulus griseus. In a few lines:
as §1

The test system of data set [6] is Leishmania donovani. The experiment in a line: Compound was evaluated in vitro against Leishmania donovani parasite. In kind it is functional, organism-based. In a few lines:
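Axenic amastigote-like L. donovani (MHOM/SD/62/1S-CL2D), seeded at 10^6 cells/mL with or without drug, DMSO ≤1.25% (v/v), 72 h at 37 °C, 5% CO2. Tetrazolium-type dehydrogenase reagent added, further 8–12 h, absorbance at 490 nm; IC50 from four-parameter log dose-response fit.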

The subject of data set [7] is Cricetinae gen. sp. The experiment in a line: % suppression of parasitaemia was measured in vivo against Visceral Leishmania donovani in hamsters at 208 mg/kg of dosage level. The class given is functional, Cricetulus griseus.
Data set [8] relates to Cricetinae gen. sp. The experiment in a line: % suppression of parasitaemia was measured in vivo against Visceral Leishmania donovani in hamsters at 52 mg/kg of dosage level. In kind it is functional, Cricetulus griseus.

What is called logP is a log measure of how a compound divides between an organic and an aqueous phase. The low end stands for a more hydrophilic compound, the high end for a more lipophilic compound. A word on the IC50: it is the concentration that gives 50% inhibition. In the case of `O=S(=O)(c1cc(C(F)(F)F)ccc1Cl)N1CCCCCC1`, the logP in data set [1] came to 4.57. In the data set on Leishmania donovani [2], this compound showed an IC50 of 56 µM.
Compound `CCN(CC)CCNS(=O)(=O)c1cc(C(F)(F)F)ccc1F` registered a logP in data set [1] of 3.3. Also, the IC50 in the data set with Leishmania donovani [2] is > 450 µM.
`CN1CCN(S(=O)(=O)c2cc(C(F)(F)F)ccc2F)CC1` had a logP in data set [1] of 2.61. Besides, in the data set on Leishmania donovani [2], the IC50 worked out at 199 µM.
With `NS(=O)(=O)c1cc(C(F)(F)F)ccc1F`, in data set [1], the logP turned out to be 1.68. Further, the IC50 in the data set on Leishmania donovani [2] was > 450 µM.
The corresponding values for `O=S(=O)(c1cc(C(F)(F)F)ccc1F)N1CCN(c2ccccn2)CC1` are 2.91 and > 450 µM.
Take `O=S(=O)(c1cc(C(F)(F)F)ccc1N1CCCC1)N1CCCC1`: the Suppression in the data set with Cricetinae gen. sp. [3] is on record as 16%; in the data set on Cricetinae gen. sp. [4] it was 30%; in the data set with Cricetinae gen. sp. [5], 29%. This compound showed a logP in data set [1] of 3.57. In the data set on Leishmania donovani [2], this compound displayed an IC50 of 23 µM.
With `O=S(=O)(c1cc(C(F)(F)F)ccc1Cl)N1CCCCC1`, the logP in data set [1] turned out to be 4.01. The same compound displayed an IC50 in the data set with Leishmania donovani [2] of 110 µM.
In data set [1], `O=S(=O)(c1cc(C(F)(F)F)ccc1Cl)N1CCN(c2ccccn2)CC1` came in with a logP of 3.45. Also, half-maximal inhibition with Leishmania donovani [2] (IC50) was put at 44 µM.
`O=S(=O)(c1cc(C(F)(F)F)ccc1Cl)N1CCCC1` displayed a logP in data set [1] of 3.44. Also, inhibition in the data set on Leishmania donovani [2] was half-maximal at 115 µM (IC50).
Compound `O=[N+]([O-])c1cc(C(F)(F)F)cc([N+](=O)[O-])c1Cl` [CHLORALIN] registered an IC50 with Leishmania donovani [6] of 1.3 µM. The compound also gave a logP in data set [1] of 3.43. For the same compound, the Suppression came out at 32% in the data set with Cricetinae gen. sp. [7] and 21% in the data set on Cricetinae gen. sp. [8].
As to MEGLUMINE ANTIMONATE, the Suppression with Cricetinae gen. sp. [4] (Cricetulus griseus) turned out to be 73%; in the data set on Cricetinae gen. sp. [5] (Cricetulus griseus) it was 27%.
In data set [1], `O=S(=O)(c1cc(C(F)(F)F)ccc1F)N1CCCCC1` showed a logP of 3.47. This compound also showed an IC50 in the data set on Leishmania donovani [2] of 418 µM.
The corresponding values for `O=S(=O)(c1cc(C(F)(F)F)ccc1F)N1CCCC1` are 2.9 and > 450 µM.
In data set [1], `CNS(=O)(=O)c1cc(C(F)(F)F)ccc1F` came in with a lipophilicity (logP) of 2.08. In addition, the IC50 in the data set with Leishmania donovani [2] was > 450 µM.
On the same counts, the results for `CCN(CC)CCNS(=O)(=O)c1cc(C(F)(F)F)ccc1Cl` are 3.85 and > 450 µM.
The corresponding values for `CN1CCN(S(=O)(=O)c2cc(C(F)(F)F)ccc2Cl)CC1` are 3.16 and 321 µM.
As for `NS(=O)(=O)c1cc(C(F)(F)F)ccc1Cl`, the log partition coefficient (logP) in data set [1] came to 1.98. Besides, the IC50 with Leishmania donovani [2] is > 450 µM.
`CNS(=O)(=O)c1cc(C(F)(F)F)ccc1Cl` returned a logP in data set [1] of 2.63. In the data set with Leishmania donovani [2], the IC50 was > 450 µM.
Consider `O=S(=O)(c1cc(C(F)(F)F)ccc1F)N1CCCCCC1`, for which the Suppression was determined as 11% with Cricetinae gen. sp. [3], 19% in the data set on Cricetinae gen. sp. [4] and 13% in the data set on Cricetinae gen. sp. [5]. This compound also registered a logP in data set [1] of 4.03. Further, in the data set on Leishmania donovani [2], the IC50 turned out to be 108 µM.
